Source: ChEMBL document CHEMBL4680305, “Synthesis and biological evaluation of all possible inosine-mixed cyclic dinucleotides that activate different hSTING variants” (Bioorg Med Chem, 2021)
Each block holds one compound with its values, some of them ahead of it. The source made the active and inactive calls. The calls are words filed in the database; no cut-off is given here.

Tests used:
HEK293T = assay: Activation of human STING R232H mutant expressed in HEK293T cells assessed as increase IFN-beta activity at 5 uM […] by dual-luciferase reporter gene assay; assay type: cell-based; conditions: filed as activator
Procedure, shortened: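 HEK293T cells were co-transfected using polyjet with pcDNA3.1-hSTING R232H (50 ng), pGL3-IFNβ firefly reporter (400 ng) and pGL4.74-Rluc-TK (50 ng). After 24 h, cells were stimulated with 5 µM CDN for 30 min in digitonin buffer (10 µg/mL digitonin, 1 mM ATP, 0.1 mM GTP, HEPES/KCl/MgCl2), then put back in normal medium. Lysates were taken 12 h later for dual-luciferase readout; mean ± s.e.m., n = 5.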

[1] = Stability of compound in presence of 20% FBS
Procedure, shortened: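 CDN at 0.1 µg/µL was incubated at 37 °C in 20% FBS with 20 mM PBS pH 7.4 and 5 mM MgCl2, against a water control. Aliquots taken at various time points were quenched with EDTA pH 8.0 and centrifuged. They were analysed by HPLC with UV at 254 nm, using 10 mM TEAA/MeCN mobile phase at 25 °C.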

[2] = biological target: Stimulator of interferon genes protein (Homo sapiens, UniProt Q86WV6); assay: Binding affinity to wild-type human STING-CTD (139-379) expressed in Escherichia coli BL21(D Escherichia ) cells by isothermal titration calorimetry
Chain of Stimulator of interferon genes protein (Q86WV6 whole entry): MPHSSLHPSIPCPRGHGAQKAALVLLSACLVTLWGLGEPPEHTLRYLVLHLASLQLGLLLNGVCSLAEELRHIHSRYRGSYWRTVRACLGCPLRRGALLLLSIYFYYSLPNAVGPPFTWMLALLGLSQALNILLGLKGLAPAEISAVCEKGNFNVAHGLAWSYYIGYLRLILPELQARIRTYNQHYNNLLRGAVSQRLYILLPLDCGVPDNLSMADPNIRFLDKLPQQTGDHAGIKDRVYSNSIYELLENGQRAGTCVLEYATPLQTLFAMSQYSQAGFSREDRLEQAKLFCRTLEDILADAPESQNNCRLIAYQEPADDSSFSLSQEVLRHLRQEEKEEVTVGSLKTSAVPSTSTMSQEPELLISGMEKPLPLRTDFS

Compound: O=c1[nH]cnc2c1ncn2[C@@H]1O[C@@H]2COP(=O)(O)O[C@@H]3[C@H](O)[C@@H](COP(=O)(O)O[C@H]2[C@H]1O)O[C@H]3n1cnc2c(=O)[nH]cnc21
Activity (HEK293T): Active

Compound: Nc1nc2c(ncn2[C@@H]2O[C@@H]3COP(=O)(O)O[C@@H]4[C@H](O)[C@@H](COP(=O)(O)O[C@@H]2[C@@H]3O)O[C@H]4n2cnc3c(=O)[nH]cnc32)c(=O)[nH]1
Activity (HEK293T): Active

Compound: Nc1ncnc2c1ncn2[C@@H]1O[C@@H]2COP(=O)(O)O[C@@H]3[C@H](O)[C@@H](COP(=O)(O)O[C@@H]1[C@@H]2O)O[C@H]3n1cnc2c(O)ncnc21
Activity (HEK293T): Active

Compound: Nc1ncnc2c1ncn2[C@@H]1O[C@@H]2COP(=O)(O)O[C@H]3[C@@H](O)[C@H](n4cnc5c(O)ncnc54)O[C@@H]3COP(=O)(O)O[C@@H]1[C@@H]2O
Activity (HEK293T): Active

Compound: Nc1ncnc2c1ncn2[C@@H]1O[C@@H]2COP(=O)(O)O[C@H]3[C@@H](O)[C@H](n4cnc5c(O)ncnc54)O[C@@H]3COP(=O)(O)O[C@H]2[C@H]1O
Stability [1]: Stable

Kd [2]: 19.5 µM
Compound: O=c1[nH]cnc2c1ncn2[C@@H]1O[C@@H]2COP(=O)(O)O[C@H]3[C@@H](O)[C@H](n4cnc5c(=O)[nH]cnc54)O[C@@H]3COP(=O)(O)O[C@H]2[C@H]1O

Compound: O=c1[nH]cnc2c1ncn2[C@@H]1O[C@@H]2COP(=O)(O)O[C@@H]3[C@H](O)[C@@H](COP(=O)(O)O[C@@H]1[C@@H]2O)O[C@H]3n1cnc2c(=O)[nH]cnc21
Activity (HEK293T): Active

Compound: Nc1ccn([C@@H]2O[C@@H]3COP(=O)(O)O[C@@H]4[C@H](O)[C@@H](COP(=O)(O)O[C@@H]2[C@@H]3O)O[C@H]4n2cnc3c(=O)[nH]cnc32)c(=O)n1
Activity (HEK293T): Active

Compound: O=c1ccn([C@@H]2O[C@@H]3COP(=O)(O)O[C@@H]4[C@H](O)[C@@H](COP(=O)(O)O[C@@H]2[C@@H]3O)O[C@H]4n2cnc3c(=O)[nH]cnc32)c(=O)[nH]1
Activity (HEK293T): Active

Compound: Nc1ccn([C@@H]2O[C@@H]3COP(=O)(O)O[C@H]4[C@@H](O)[C@H](n5cnc6c(=O)[nH]cnc65)O[C@@H]4COP(=O)(O)O[C@@H]2[C@@H]3O)c(=O)n1
Activity (HEK293T): Active

Compound: Nc1ncnc2c1ncn2[C@@H]1O[C@@H]2COP(=O)(O)O[C@@H]3[C@H](O)[C@@H](COP(=O)(O)O[C@H]2[C@H]1O)O[C@H]3n1cnc2c(=O)[nH]cnc21
Activity (HEK293T): Active
